Results as given in PubChem BioAssay AID602169 (The Scripps Research Institute Molecular Screening Center, 2012).
Calls of active or inactive are those of the source.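 Rule for the calls: active = luciferase reporter signal inhibited by 20% or more; inactive = inhibition below 20%.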

Test system: BG1Luc4E2 ER-luciferase reporter inhibition, 24 h
Assay: inhibitors of ER-driven luciferase reporter, late-stage follow-up, counter-screen for AHR activator project, BG1Luc4E2 ovarian carcinoma cells, luminescence (AID 602169)
Details: at 10 µM; stronger effect = higher value
Outline: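 system = BG1Luc4E2 human ovarian carcinoma cells with stable ERE-driven firefly luciferase | buffer or medium = phenol red-free DMEM, charcoal-stripped serum | probe or stimulus = estradiol 17β, co-added with test compound | times = 5 d stripping, 24 h treatment at 37 °C | technique = firefly luciferase luminescence from lysed cells | replication = triplicates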

Row | Compound | inhibition
1 | CCOc1ccccc1NC(=O)c1ccc2nccnc2c1 | 8% (inactive)
2 | COC(=O)c1ccccc1NC(=O)Cn1ccnc1 | 3% (inactive)
3 | CCCC(=O)Nc1nn(C)c2nc3cc(C)ccc3cc12 | 0% (inactive)
4 | COc1ccccc1NC(=O)c1ccc2c(c1)nnn2C | 0% (inactive)
5 | Cc1c(-c2ccn[nH]2)cc(NC(=O)c2ccc(Cl)cc2)c(=O)n1N | 1% (inactive)
6 | COc1ccccc1C(=O)Nc1ccc(N2CCCCC2)cc1 | 47%
7 | CN1CCN(CCCNC(=O)c2cc3c(-c4ccc(Cl)cc4)nn(C)c3s2)CC1 | 0% (inactive)
8 | CCOC(=O)Cc1cc(-c2ccc(O)cc2)nc2ccc3ccccc3c12 | 28%
9 | Cc1nc(N)nc(Nc2ccc(Cl)cc2)c1Br | 7% (inactive)
10 | COc1ccc(C(=O)Nc2cc(OC)c(NC(=O)c3ccco3)cc2OC)cc1 | 0% (inactive)
11 | O=C(CN1CCOCC1)Nc1nc2ccc([N+](=O)[O-])cc2s1 | 11% (inactive)
12 | O=C(Nc1cccc(Cl)c1)c1cccnn1 | 2% (inactive)
13 | O=C(Nc1ccon1)c1cnc2sccn2c1=O | 34%
14 | COc1ccc(Cl)cc1C(=O)Nc1ccc(N(C)C(C)=O)cc1 | 2% (inactive)
15 | COc1cc2c(cc1NC(=O)Nc1ccc(C)cc1)oc1ccccc12 | 5% (inactive)
16 | Cc1cc(Nc2ccc(Br)cc2)n2nc(C)nc2n1 | 0% (inactive)
17 | O=C1c2ccccc2-c2nc3ccccc3nc21 | 34%

Row | Compound | inhibition
18 | Cn1c(N)c(C(=O)Nc2ccccc2F)sc1=S | 5% (inactive)
19 | Cn1c(C(=O)N2CCC(C(N)=O)CC2)cc2cc(Cl)ccc21 | 4% (inactive)
20 | CN(C)c1nc(N)nc(-c2nc3ccccc3s2)n1 | 44%
21 | COc1ccc(NC(=O)c2cccc3c(Br)cccc23)cc1 | 31%
22 | CCOc1ccc(NC(=O)c2cc3ccccc3cc2OC)cc1 | 5.3% (inactive)
23 | Cc1ccc(-c2cc(-c3cccs3)[nH]n2)c(O)c1 | 20%
24 | Cc1nnc(N2C(=O)c3cccc4c([N+](=O)[O-])ccc(c34)C2=O)s1 | 0% (inactive)
25 | COc1cc2ccccc2cc1C(=O)Nc1ccc(C)cc1 | 40%
26 | CCOc1ccc(-c2cc(C)n3nc(C(N)=O)cc3n2)cc1 | 0% (inactive)
27 | Cc1ccc(Nc2ncccc2C(N)=O)cc1 | 24%
28 | CC(=O)c1ccc(NC(=O)c2cc(Cl)nc3ccccc23)cc1 | 2% (inactive)
29 | Cc1ccccc1-c1nc(-c2cccnc2)no1 | 22%
30 | COc1ccccc1NC(=O)Nc1cccnc1 | 3% (inactive)
31 | CCC(=O)Nc1cc(OC)c(NC(=O)c2ccccc2)cc1OC | 1% (inactive)
32 | COc1ccccc1NC(=O)c1ccc(C(=O)Nc2ccccc2OC)nc1 | 0% (inactive)
33 | Cc1csc(SCC(=O)Nc2ccc(Cl)cn2)n1 | 0% (inactive)
